HTR1A agonist – human 5-HT1a receptor agonists, primary screen, cell-based, CHO, Ga15 NFAT-bla reporter | 5-hydroxytryptamine receptor 1A (Homo sapiens), P08908 | CHO 5-HT1a Ga15 NFAT-bla reporter, FRET ratio; 0% basal, 100% maximal reference agonist | activation, % at 10 µM | 65,000 compounds, 0.56% hits | AID 567, 2006;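 active = activation above the screen-wide mean activation plus 3 SD, cut at about 19% in these data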;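 also: 0% = DMSO wells and 100% = 5-CT at EC100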
E coli RNAP – E. coli RNAP inhibitors, biochemical; inhibition, %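 (tested at 10 µM)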; AID 559, 2006; DNA-directed RNA polymerase subunit beta (Escherichia coli (strain K12)), P0A8V2; E. coli RNA polymerase, fluorescence transcription assay; 62,000 compounds, 0.2% hits; in the data active = inhibition above about 20%;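 also: 0% = enzyme without compound and 100% = no enzyme blank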
HTR1E agonist – 5-HT1E receptor agonists, primary screen, cell-based, HTS. CHO 5-HT1E Ga15 NFAT-bla reporter, FRET; 0% DMSO wells, 100% control agonist wells. activation, % at 6 µM. 65,000 compounds, 0.69% hits. AID 574, 2007;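 active = activation above a set limit, the screen-wide mean activation plus 3 SD, cut at about 8.5% in these data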;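 also: 100% = positive control agonist at 1 µM giving full maximal response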
5-HT1A blocker – human 5-HT1a receptor antagonists, primary screen, cell-based, CHO, Ga15 NFAT-bla reporter | CHO 5-HT1a Ga15 NFAT-bla reporter, antagonist mode | 5-hydroxytryptamine receptor 1A (Homo sapiens), P08908 | 62,000 compounds, 0.68% hits | inhibition, % at 10 µM;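 active = inhibition above the mean of all tested compounds plus 3 SD, cut at about 43% in these data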;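 also: receptor stimulated by 5-CT agonist at 100 nM near EC80; beta-lactamase reporter measured by ratiometric fluorescence of a cleavable substrate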
S1P3 ag – human S1P3 receptor agonists, primary screen, cell-based, primary and confirmation, NFAT-BLA reporter; Sphingosine 1-phosphate receptor 3 (Homo sapiens), Q99500; AID 373, 2006; activation, % at 4.5 µM; S1P3 NFAT-BLA reporter cells, agonism, FRET ratio; relative to 1 µM S1P, basal subtracted; 60,000 compounds, 0.1% hits;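 active = activation above the screen-wide mean plus 3 SD, cut at about 4.5% in these data, passing the limit was not always enough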
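material = human S1P3 NFAT-BLA reporter CHO cells | schedule = 4 h compound at 37 °C, 2 h substrate at RT | measured by = fluorescent BLA substrate, ex 405 nm, em 460/535 nm ratio | controls = 1 µM S1P reference | replication = primary once, confirmation triplicate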
HTR1E antagonist – 5-HT1E receptor antagonists, primary screen, cell-based, HTS | CHO 5-HT1E Ga15 NFAT-bla reporter, FRET, antagonist | inhibition, % at 6 µM | 65,000 compounds, 0.99% hits | AID 571, 2007;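 active = inhibition above a set limit, the mean inhibition across every tested compound plus 3 SD, cut at about 29% in these data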;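 also: signal is the 460 over 535 nm emission ratio of beta-lactamase substrate; 0% = agonist plus DMSO wells and 100% = wells without agonist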
Numbers without * were called inactive. The list is not random: actives were taken first. Their share in the collection is about 2.6%.

For CCOC(=O)c1sc(Nc2nc3c(OC)cccc3s2)nc1C the results were HTR1A agonist 28*, E coli RNAP -34, HTR1E agonist 13*, 5-HT1A blocker -20, S1P3 ag 0 and HTR1E antagonist -6.
`CCOC(=O)c1cc2sccc2n1CC(=O)OC(C)C` gave HTR1A agonist -1, E coli RNAP 6, HTR1E agonist -1, 5-HT1A blocker 8, S1P3 ag 0 and HTR1E antagonist 1.
For Cc1nnc(NCc2ccncc2)c2ccccc12 the results were HTR1A agonist 88*, E coli RNAP 5, HTR1E agonist 1, 5-HT1A blocker 5, S1P3 ag -1 and HTR1E antagonist -5.
CCOC(=O)C1CCN(C(=O)COc2ccc(S(=O)(=O)NC(C)C)cc2Cl)CC1 was read as HTR1A agonist 48*, E coli RNAP -8, HTR1E agonist 0, 5-HT1A blocker -7, S1P3 ag 1 and HTR1E antagonist 1.
Cc1ccc(S(=O)(=O)CC(=O)N(C)C)cc1 was read as HTR1A agonist 1, E coli RNAP 1, HTR1E agonist 0, 5-HT1A blocker -14 and HTR1E antagonist -1.
For Cc1cccc2cc(C#N)c(SCC(=O)N3CC(=O)Nc4ccccc43)nc12 the results were HTR1A agonist -2, E coli RNAP 8, HTR1E agonist 0, 5-HT1A blocker 40, S1P3 ag 0 and HTR1E antagonist 45*.
`C=CCSc1nc2ccccc2n1Cc1nnc(-c2cccs2)o1` gave HTR1A agonist 5, E coli RNAP 5, HTR1E agonist 18*, 5-HT1A blocker 9, S1P3 ag 0 and HTR1E antagonist 5.
CCC(CC)C(=O)Nc1cc(C)c2c(=O)oc3ccccc3c2n1 was read as HTR1A agonist 2, E coli RNAP 4, HTR1E agonist 0, 5-HT1A blocker -51, S1P3 ag 0 and HTR1E antagonist 31*.
Screening O=S(=O)(Nc1nccs1)c1ccc(NS(=O)(=O)c2cccs2)cc1 returned HTR1A agonist 2, E coli RNAP 10, HTR1E agonist -1, 5-HT1A blocker -4, S1P3 ag -1 and HTR1E antagonist 9.
CCCCn1c(=N)n(CC(O)COc2cccc(C)c2)c2ccccc21 (centres undefined) was read as HTR1A agonist -1, E coli RNAP 6, HTR1E agonist 0, 5-HT1A blocker 43*, S1P3 ag -1 and HTR1E antagonist 0.
Screening O=C(NC1CCCCC1)C(c1cccs1)N(CC1CCCO1)C(=O)c1csnn1 (centres undefined) returned HTR1A agonist -3, E coli RNAP -9, HTR1E agonist 0, 5-HT1A blocker 12, S1P3 ag 0 and HTR1E antagonist 5.
Cc1nc(N2CCN(C)CC2)[nH]c(=O)c1Cc1cccc2ccccc12 was read as HTR1A agonist -6, E coli RNAP 8, HTR1E agonist 1, 5-HT1A blocker 1, S1P3 ag 0 and HTR1E antagonist 10.
For CC(C)N(Cc1nc(-c2ccc(Cl)cc2)no1)C(=O)CN(C)S(=O)(=O)c1ccc(Cl)cc1 the results were HTR1A agonist -3, E coli RNAP 21*, HTR1E agonist 0, 5-HT1A blocker -8, S1P3 ag -1 and HTR1E antagonist 10.
O=C(c1ccccc1NS(=O)(=O)c1cccs1)N1CCCC1 was read as HTR1A agonist 1, E coli RNAP 8, HTR1E agonist 1, 5-HT1A blocker 2 and HTR1E antagonist -15.
CCOC(=O)c1cnn(-c2ccccc2)c1NC(=O)c1cccs1 was read as HTR1A agonist 0, E coli RNAP -2, HTR1E agonist 0, 5-HT1A blocker 0, S1P3 ag -1 and HTR1E antagonist 12.
`C=CCc1ccccc1OCC(O)CN1CCN(c2ccc(C)cc2)CC1` (centres undefined) gave HTR1A agonist -1, E coli RNAP -1, HTR1E agonist 0, 5-HT1A blocker 73*, S1P3 ag -1 and HTR1E antagonist 6.
C=CCn1c(CSc2nc3ccccc3s2)nnc1SCC(=O)OCC was read as HTR1A agonist 0, E coli RNAP 5, HTR1E agonist 0, 5-HT1A blocker -4, S1P3 ag 0 and HTR1E antagonist -5.
For O=C(Nc1ccc2c(c1)OCO2)N1CCN(S(=O)(=O)c2ccc(Cl)cc2)CC1 the results were HTR1A agonist -3, E coli RNAP 6, HTR1E agonist 14*, 5-HT1A blocker 8, S1P3 ag 1 and HTR1E antagonist 20.
`O=C(CN1CCN(S(=O)(=O)c2ccc(Cl)cc2)CC1)Nc1ccc2c(c1)OCO2` gave HTR1A agonist -2, E coli RNAP 2, HTR1E agonist -1, 5-HT1A blocker -6, S1P3 ag 0 and HTR1E antagonist 4.
Screening CNC(=O)N(C1=NCC(C)(C)S1)c1ccc(F)c(Cl)c1 returned HTR1A agonist 1, E coli RNAP 0, HTR1E agonist 0, 5-HT1A blocker 12, S1P3 ag -1 and HTR1E antagonist 31*.
For CCCOc1ccc(C2C(C(=O)OC)=CN(CCOC)C=C2C(=O)OC)cc1 the results were HTR1A agonist 17, E coli RNAP -22, HTR1E agonist 5, 5-HT1A blocker 1, S1P3 ag 1 and HTR1E antagonist -6.
Screening CCNc1ccc(C(=O)OCC)cc1NC(=O)c1cccc(N(C)C)c1 returned HTR1A agonist -4, E coli RNAP 9, HTR1E agonist 0, 5-HT1A blocker 28 and HTR1E antagonist 45*.
COc1cc(C2NC(=O)NC(C)=C2C(=O)OC2CCCC(C)C2)ccc1O (centres undefined) was read as HTR1A agonist 0, E coli RNAP -9, HTR1E agonist 1, 5-HT1A blocker 4, S1P3 ag -2 and HTR1E antagonist 4.
COc1ccc(OCC(O)Cn2c(=N)n(CCN3CCCCC3)c3ccccc32)cc1 (centres undefined) was read as HTR1A agonist -2, E coli RNAP 7, HTR1E agonist 2, 5-HT1A blocker 32, S1P3 ag -1 and HTR1E antagonist -1.
Screening COc1cccc2sc(Nc3nnc(-c4cccs4)o3)nc12 returned HTR1A agonist -8, E coli RNAP -5, HTR1E agonist 0, 5-HT1A blocker 46*, S1P3 ag -1 and HTR1E antagonist 7.
For O=C(NC1CCS(=O)(=O)C1)c1c(NC(=O)C2COc3ccccc3O2)sc2c1CCCC2 (centres undefined) the results were HTR1A agonist 2, E coli RNAP 32*, HTR1E agonist 0, S1P3 ag -2 and HTR1E antagonist -1.
Screening CN1CCCc2cc3c(C(F)(F)F)cc(=O)oc3nc21 returned HTR1A agonist 5, E coli RNAP -15, HTR1E agonist 2, 5-HT1A blocker 19, S1P3 ag 0 and HTR1E antagonist 41*.

Compound activity: PubChem BioAssay, several laboratories
